Measurements from ChEMBL document CHEMBL4270530, “Surmounting the resistance against EGFR inhibitors through the development of thieno[2,3-d]pyrimidine-based dual EGFR/HER2 inhibitors” (Eur J Med Chem, 2018).

How the values were obtained:
Type in all cases: functional
[1] = test system: SK-MEL-28; test: Growth inhibition of human SK-MEL-28 cells assessed as cell growth at 10 uM incubated for 48 hrs by sulforhodamine B assay relative to control; conditions: SK-MEL-28, 48 h, read-out: Activity
Summary of the method: (§1)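 NCI-60 one-dose screen run by the NCI Developmental Therapeutics Program at a single 10 µM concentration; growth percent read from the one-dose mean graph.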

[2] = test system: RXF 393; test: Growth inhibition of human RXF393 cells assessed as cell growth at 10 uM incubated for 48 hrs by sulforhodamine B assay relative to control; conditions: RXF 393, 48 h, read-out: Activity; summary of the method: as §1
[3] = test system: SN12C; test: Growth inhibition of human SN12C cells assessed as cell growth at 10 uM incubated for 48 hrs by sulforhodamine B assay relative to control; conditions: read-out: Activity; summary of the method: as §1
[4] = test system: CCRF-CEM; test: Growth inhibition of human CCRF-CEM cells assessed as cell growth at 10 uM incubated for 48 hrs by sulforhodamine B assay relative to control; conditions: read-out: Activity; summary of the method: as §1
[5] = test system: HCT-15; test: Growth inhibition of human HCT15 cells assessed as cell growth at 10 uM incubated for 48 hrs by sulforhodamine B assay relative to control; conditions: HCT-15, 48 h, read-out: Activity; summary of the method: as §1
[6] = test system: T47D; test: Growth inhibition of human T47D cells assessed as cell growth at 10 uM incubated for 48 hrs by sulforhodamine B assay relative to control; conditions: read-out: Activity
Summary of the method: (§2)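 NCI-60 single-dose screen at 10 µM run by the NCI Developmental Therapeutics Program; growth percent read from the one-dose mean graph, with percent inhibition approximated from those growth-percent values.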

[7] = test system: 786-0; test: Growth inhibition of human 786-0 cells assessed as cell growth at 10 uM incubated for 48 hrs by sulforhodamine B assay relative to control; conditions: 786-0, 48 h, read-out: Activity; summary of the method: as §1
[8] = test system: NCI-H460; test: Growth inhibition of human NCI-H460 cells assessed as cell growth at 10 uM incubated for 48 hrs by sulforhodamine B assay relative to control; conditions: NCI-H460, 48 h, read-out: Activity; summary of the method: as §1
[9] = test system: SNB-19; test: Growth inhibition of human SNB19 cells assessed as cell growth at 10 uM incubated for 48 hrs by sulforhodamine B assay relative to control; conditions: SNB-19, 48 h, read-out: Activity; summary of the method: as §1
[10] = test system: SK-MEL-5; test: Growth inhibition of human SK-MEL-5 cells assessed as cell growth at 10 uM incubated for 48 hrs by sulforhodamine B assay relative to control; conditions: SK-MEL-5, 48 h, read-out: Activity; summary of the method: as §1
[11] = test system: NCI-H226; test: Growth inhibition of human NCI-H226 cells assessed as cell growth at 10 uM incubated for 48 hrs by sulforhodamine B assay relative to control; conditions: NCI-H226, 48 h, read-out: Activity; summary of the method: as §1
[12] = test system: SK-MEL-2; test: Growth inhibition of human SK-MEL-2 cells assessed as cell growth at 10 uM incubated for 48 hrs by sulforhodamine B assay relative to control; conditions: SK-MEL-2, 48 h, read-out: Activity; summary of the method: as §1
[13] = test system: KM12; test: Growth inhibition of human KM12 cells assessed as cell growth at 10 uM incubated for 48 hrs by sulforhodamine B assay relative to control; conditions: KM12, 48 h, read-out: Activity; summary of the method: as §1
[14] = test system: DU-145; test: Growth inhibition of human DU145 cells assessed as cell growth at 10 uM incubated for 48 hrs by sulforhodamine B assay relative to control; conditions: DU-145, 48 h, read-out: Activity; summary of the method: as §1
[15] = test system: UACC-257; test: Growth inhibition of human UACC257 cells assessed as cell growth at 10 uM incubated for 48 hrs by sulforhodamine B assay relative to control; conditions: UACC-257, 48 h, read-out: Activity; summary of the method: as §2
[16] = test system: Hs-578T; test: Growth inhibition of human Hs 578T cells assessed as cell growth at 10 uM incubated for 48 hrs by sulforhodamine B assay relative to control; conditions: read-out: Activity; summary of the method: as §1
[17] = test system: SF-295; test: Growth inhibition of human SF295 cells assessed as cell growth at 10 uM incubated for 48 hrs by sulforhodamine B assay relative to control; conditions: SF-295, 48 h, read-out: Activity; summary of the method: as §1
[18] = test system: NCI-H23; test: Growth inhibition of human NCI-H23 cells assessed as cell growth at 10 uM incubated for 48 hrs by sulforhodamine B assay relative to control; conditions: NCI-H23, 48 h, read-out: Activity; summary of the method: as §1
[19] = test system: MOLT-4; test: Growth inhibition of human MOLT4 cells assessed as cell growth at 10 uM incubated for 48 hrs by sulforhodamine B assay relative to control; conditions: MOLT-4, 48 h, read-out: Activity; summary of the method: as §1
[20] = test system: OVCAR-4; test: Growth inhibition of human OVCAR4 cells assessed as cell growth at 10 uM incubated for 48 hrs by sulforhodamine B assay relative to control; conditions: OVCAR-4, 48 h, read-out: Activity; summary of the method: as §1
[21] = test system: MDA-MB-231; test: Growth inhibition of human MDA-MB-231 cells assessed as cell growth at 10 uM incubated for 48 hrs by sulforhodamine B assay relative to control; conditions: MDA-MB-231, 48 h, read-out: Activity; summary of the method: as §1
[22] = test system: HOP-92; test: Growth inhibition of human HOP92 cells assessed as cell growth at 10 uM incubated for 48 hrs by sulforhodamine B assay relative to control; conditions: HOP-92, 48 h, read-out: Activity; summary of the method: as §1
[23] = test system: MDA-MB-468; test: Growth inhibition of human MDA-MB-468 cells at 10 uM incubated for 48 hrs by sulforhodamine B assay relative to control; conditions: MDA-MB-468, 48 h, read-out: GI; summary of the method: as §1
[24] = test system: IGROV-1; test: Growth inhibition of human IGROV1 cells at 10 uM incubated for 48 hrs by sulforhodamine B assay relative to control; conditions: IGROV-1, 48 h, read-out: GI; summary of the method: as §1
[25] = test system: NCI-H522; test: Growth inhibition of human NCI-H522 cells assessed as cell growth at 10 uM incubated for 48 hrs by sulforhodamine B assay relative to control; conditions: NCI-H522, 48 h, read-out: Activity; summary of the method: as §1
[26] = test system: A549; test: Growth inhibition of human A549/ATCC cells assessed as cell growth at 10 uM incubated for 48 hrs by sulforhodamine B assay relative to control; conditions: A549, 48 h, read-out: Activity; summary of the method: as §1
[27] = test system: UACC-62; test: Growth inhibition of human UACC62 cells assessed as cell growth at 10 uM incubated for 48 hrs by sulforhodamine B assay relative to control; conditions: UACC-62, 48 h, read-out: Activity; summary of the method: as §2
[28] = test system: LOX IMVI; test: Growth inhibition of human LOXIMVI cells assessed as cell growth at 10 uM incubated for 48 hrs by sulforhodamine B assay relative to control; conditions: read-out: Activity; summary of the method: as §1

Row | SMILES | growth at 10 µM [1] [%] | growth at 10 µM [2] [%] | growth at 10 µM [3] [%] | growth at 10 µM [4] [%] | growth at 10 µM [5] [%] | growth at 10 µM [6] [%] | growth at 10 µM [7] [%] | growth at 10 µM [8] [%] | growth at 10 µM [9] [%] | growth at 10 µM [10] [%] | growth at 10 µM [11] [%] | growth at 10 µM [12] [%] | growth at 10 µM [13] [%] | growth at 10 µM [14] [%] | growth at 10 µM [15] [%] | growth at 10 µM [16] [%] | growth at 10 µM [17] [%] | growth at 10 µM [18] [%] | growth at 10 µM [19] [%] | growth at 10 µM [20] [%] | also measured
1 | Nc1ccc(-c2cc3c(Nc4ccc(OCc5cccc(F)c5)c(Cl)c4)ncnc3s2)cc1 | 39.2 | 52.5 | 48.4 | 23.9 | 32.9 | 15.4 | 37.2 | 36.5 | 77.3 | 57.7 | 53.5 | 25.4 | 24 | 36.9 | 18.3 | 77 | 47.8 | 68.6 | 30 | 54.8 | growth at 10 µM [21]: 13.4%; growth at 10 µM [22]: 45.8%; inhibition of growth at 10 µM [23]: 85%; inhibition of growth at 10 µM [24]: 60%; growth at 10 µM [25]: 13.1%; growth at 10 µM [26]: 21.2%; growth at 10 µM [27]: 55.7%; growth at 10 µM [28]: 24.5%
2 | O=[N+]([O-])c1ccc(-c2cc3c(Nc4ccc(OCc5cccc(F)c5)c(Cl)c4)ncnc3s2)cc1 | 110 | 81.3 | 83.4 | 68.6 | 63.4 | 76.6 | 95.4 | 42.2 | 68 | 92.8 | 86.4 | 86.2 | 80 | 82.1 | 93.5 | 94.9 | 69.7 | 73.1 | 65.7 | 89.6 | growth at 10 µM [21]: 87.8%; growth at 10 µM [22]: 82.1%; inhibition of growth at 10 µM [23]: 40%; inhibition of growth at 10 µM [24]: 12%; growth at 10 µM [25]: 68.3%; growth at 10 µM [26]: 51.4%; growth at 10 µM [27]: 79.1%; growth at 10 µM [28]: 75.5%
